Sampled rows, rich in hits. Any-hit rate of the full collection: about 1.5%.
TPT1 inh: Candida albicans TPT1 enzyme inhibitors, primary screen, biochemical, fluorescence polarization | recombinant caTPT1, FP RNA substrate dephosphorylation | inhibition, % at 5 µM | hit rate 0.81% among 300,000 | AID 1962, 2009;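 active = inhibition above the mean of all tested compounds plus 3 SD, set per screening campaign, cut at about 24% in these data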;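 note: plate controls were DMSO alone for no effect and ferristatin control at 100 nM for full effect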
CSN deneddyl inh: inhibitors of CSN-mediated cullin deneddylation, primary screen, biochemical, fluorescence polarization, uHTS; COP9 signalosome complex subunit 5 (Homo sapiens), Q92905; Purified CSN, SCF-Nedd8-OG deneddylation; inhibition, % at 12.5 µM; hit rate 0.38% among 360,000;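 active = pattern-corrected inhibition above about 35%, with an unprinted fluorescence ratio check between 0.5 and 1.5, limit read from the data, passing the limit was not always enough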;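 note: 0% = enzyme with substrate and 100% = substrate without enzyme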
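Test system: Human Csn5 produced in HEK293T cells | Compound: 12.5 µM single point | Times: 90 min, room temperature | Signal: Fluorescence polarization readout | Read-out basis: % inhibition of substrate cleavage by Csn5 | Controls: no-enzyme wells high, enzyme-with-substrate wells low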
Rpn11 inh: Rpn11 (PSMD14) deubiquitinase inhibitors, primary screen, biochemical, fluorescence polarization, uHTS; AID 588493, 2011; human 26S proteasome, Ub4-pepOG fluorescence polarization; 20S core pre-blocked with epoxomicin; 26S proteasome non-ATPase regulatory subunit 14 (Homo sapiens), O00487; calls only at 20 µM; hit rate 0.59% among 360,000;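 active = inhibition at 20 µM, scaled to each plate's controls, above about 33%, limit read from the data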
HNF4A DNA FP: change in binding of human HNF4A to DNA, primary screen, biochemical, fluorescence polarization, FITC-DNA; Hepatocyte nuclear factor 4-alpha (Homo sapiens), P41235; 1 h; activity change, % at 10 µM; hit rate 0.3% among 360,000; AID 1224865, 2016; in the data active = activity change above about 30%, passing the limit was not always enough
Target sequence (P41235 whole entry, looked up): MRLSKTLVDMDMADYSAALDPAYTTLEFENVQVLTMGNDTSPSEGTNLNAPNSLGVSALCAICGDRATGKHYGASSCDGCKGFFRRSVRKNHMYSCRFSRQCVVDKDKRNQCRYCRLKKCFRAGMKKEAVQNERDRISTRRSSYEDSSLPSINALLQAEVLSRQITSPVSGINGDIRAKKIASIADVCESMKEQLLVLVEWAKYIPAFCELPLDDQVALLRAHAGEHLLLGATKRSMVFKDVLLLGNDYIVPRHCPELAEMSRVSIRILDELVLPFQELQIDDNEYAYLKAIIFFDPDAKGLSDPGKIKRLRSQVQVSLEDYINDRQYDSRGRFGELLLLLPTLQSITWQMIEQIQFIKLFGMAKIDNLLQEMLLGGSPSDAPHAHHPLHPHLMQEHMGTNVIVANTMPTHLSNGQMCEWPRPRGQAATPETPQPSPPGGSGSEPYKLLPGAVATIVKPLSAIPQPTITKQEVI
TPT1 inh confirm: Candida albicans TPT1 inhibitors, confirmation, biochemical, fluorescence polarization, triplicate. shares compounds with TPT1 inh. recombinant caTPT1, RNase T1 coupled. inhibition, % at 5 µM. hit rate 74% among 2,400. AID 2149, 2009;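 active = inhibition above the primary screen limit, the mean inhibition of all tested compounds plus 3 SD, cut at about 25% in these data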
RNase T1 counter: RNase T1 inhibitors, counter-screen for TPT1 inhibitor project, biochemical, fluorescence polarization; shares compounds with TPT1 inh; RNase T1 cleavage, 1536-well; inhibition, % at 5 µM; hit rate 83% among 2,400;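 active = inhibition above the solvent-only control well mean plus 3 SD, limit set per screening run, cut at about 23% in these data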;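 note: plate controls were DMSO wells with enzyme for no effect and wells without RNase T1 for full effect; inhibitors block cleavage so intact labeled substrate keeps polarization high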
Target sequence (P00651 whole entry, looked up): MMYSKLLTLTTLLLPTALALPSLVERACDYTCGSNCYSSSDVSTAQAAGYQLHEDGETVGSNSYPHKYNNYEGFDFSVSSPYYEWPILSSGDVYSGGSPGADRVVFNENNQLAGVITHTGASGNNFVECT
The depositor's hits bear a star; i = inactive; · = no result shown; + = active, no number.

SMILES | TPT1 inh | CSN deneddyl inh | Rpn11 inh | HNF4A DNA FP | TPT1 inh confirm | RNase T1 counter
CCCN(CCC)c1ccc(/C=C/c2ccc3cc(OCC)ccc3n2)cc1 | 57* | 34 | · | 88 | 93* | 97*
C[C@H](CO)N1C[C@H](C)[C@@H](CN(C)S(=O)(=O)c2ccccc2C#N)OCc2cnnn2CCCC1=O | · | 5 | i | 1 | · | ·
O=C1CSC(=S)N1/N=C/c1cc(Br)c(O)c(Br)c1 | 82* | -73 | · | 158 | 75* | 84*
C/C(CC(=O)NCc1ccco1)=N\NC(=O)Cc1ccc(-c2ccccc2)cc1 | 38* | -1 | i | 0 | 0 | 4
O=C(CCN1CCCCO1)N1CCCC(N2CCN(c3ccc(F)cc3)CC2)C1 (centres undefined) | -6 | -1 | i | 7 | · | ·
Cc1ccc(S(=O)(=O)N2C[C@H]3[C@H]4C(=O)N(c5ccccc5)C(=O)[C@H]4C[C@H](OC(=O)NC4CC4)[C@@]3(O)C2)cc1 | · | 0 | i | -5 | · | ·
COc1ccc(-c2ccc(C3C(C#N)=C(N)Oc4n[nH]c(C)c43)o2)cc1 (centres undefined) | 111* | 31 | + | 61* | 99* | 101*
CC[C@H]1C=C[C@@H](C(C(=O)OC)C(=O)OC)CN1C(C)=O | · | -1 | i | 1 | · | ·
Cc1ccc(NC(=O)c2nc[nH]c2C(=O)N(C)Cc2ccccc2)cc1 | · | 0 | i | 2 | · | ·
COc1ccc(S(=O)(=O)N2CCCCC2)cc1NC(=O)CCNC(=O)c1ccc(Br)cc1 | 3 | -3 | i | -4 | · | ·
CCOC(=O)c1sc(N/N=C/c2ccc(N(C)C)cc2)nc1C | 1 | 3 | i | 3 | · | ·
O=C(C1CC1)N1CCc2cc(Br)c(S(=O)(=O)N3CCCCCC3)cc21 | · | 9 | i | 2 | · | ·
COc1cc(/C=C2/C(=N)N3C(SC)=NSC3=NC2=O)ccc1OC(=O)c1ccco1 | 18 | 29 | i | 22 | · | ·
CN(C)c1ccc(CNc2nc3ccccc3s2)cc1 | 4 | · | · | · | · | ·
C=CCn1c(NC(=O)c2ccccc2Cl)c(C#N)c2nc3ccccc3nc21 | 14 | 57* | i | 64* | · | ·
CC1=NN(c2ccccc2)C(=O)/C1=C\c1cn(-c2ccccc2)nc1C | 1 | 8 | i | -4 | · | ·
COc1ccc(CNC(=O)CN(c2cccc([N+](=O)[O-])c2)S(C)(=O)=O)cc1 | -2 | -6 | i | 3 | · | ·
CCOC(=O)CN1C(=O)S/C(=C/c2ccc(N3CCCCC3)o2)C1=O | + | 113 | · | 160 | 180* | 167*
O=C(CSc1ccc(-c2ccccn2)nn1)Nc1cccc(F)c1 | -3 | 1 | i | 1 | · | ·
COc1ccc2nc(C)cc(NCc3ccc(F)cc3)c2c1 | 69* | 104 | · | 147 | 82* | 85*
CS(=O)(=O)/C(C#N)=C\c1cnc(S(=O)(=O)c2ccccc2)s1 | 35* | · | · | · | 6 | 12
COc1ccc2c(c1)C(c1ccccc1)NC(=O)C2 (centres undefined) | -1 | 0 | i | -3 | · | ·
CCOC(=O)C1C(=O)NC(SCC(N)=O)=C(C#N)C1c1ccccc1OCC (centres undefined) | 70* | 43* | · | 99* | 68* | 78*
O=C1CN(C(=O)COC(=O)[C@@H]2CCCN2S(=O)(=O)c2ccc(Cl)cc2)c2ccccc2N1 | · | 1 | i | -1 | · | ·
CCC(CC)=N/N=C/c1c(O)n(CC)c2cc(C3=NNC(=O)CC3)ccc12 | 64* | 1 | i | 11 | 44* | 56*
SMILES | TPT1 inh | CSN deneddyl inh | Rpn11 inh | HNF4A DNA FP | TPT1 inh confirm | RNase T1 counter
COc1ccc(OCC(=O)NNC(=O)Cn2c(=O)cnc3ccccc32)cc1 | · | 1 | i | 0 | · | ·
CN(C)c1ccc(/C=C(\NC(=O)c2ccccc2)C(=O)NCc2cccnc2)cc1 | 51* | 19 | i | 3 | 68* | 84*
CC(=O)/C(=N\Nc1ccccc1)Sc1cccc2cccnc12 | -3 | 0 | i | -1 | · | ·
NC(=O)c1c(NC(=O)c2ccccc2)sc2c1CCN(Cc1ccccc1)C2 | 71* | 46* | · | 66 | 56* | 66*
CC1(N=Cc2cc(Cl)ccc2O)COP(=O)(NC2CCCC2)OC1 (centres undefined) | · | 6 | i | -1 | · | ·
COc1cc(OC)c(OC)cc1/C=C1\CC(C)C/C(=C\c2cc(OC)c(OC)cc2OC)C1=O (centres undefined) | 74* | 31 | · | 58* | 87* | 95*
Cc1ccc(S(=O)(=O)N2[C@@H](c3cccc(C)c3)C(C(=O)O)=C[C@H]2CC2CCCC2)cc1 | · | 4 | i | -1 | · | ·
CCOC(=O)CC1=C(C(=O)OCC)C(c2ccc(C)o2)C(C#N)=C(N)O1 (centres undefined) | -25 | -10 | i | -11 | · | ·
Nc1c(C(=O)Nc2nccs2)sc2nc(-c3cccs3)cc(C(F)(F)F)c12 | 31* | 64 | · | 61 | 29* | 41*
c1ccc(NC2=Nc3cccc4cccc2c34)cc1 | 14 | 10 | i | 6 | · | ·
COc1cc(OC)cc(C(=O)NC(=S)N2CCCCCC2)c1 | 43* | 0 | i | 1 | 2 | 4
O=C(c1ccc(N2CCN(C(=O)c3ccc(F)cc3F)CC2)cc1)c1cccc(F)c1 | 2 | -2 | i | -5 | · | ·
C=CCn1c(=O)/c(=C/c2ccc(O)cc2)s/c1=C(/C#N)c1nnc2n1CCCCC2 | 118* | 97* | · | 80* | 119* | 116*
O=C(C1CCN(S(=O)(=O)Cc2ccccc2)CC1)N1CCN(c2ncccn2)CC1 | -3 | 101* | i | 1 | · | ·
O=C(CSc1nc(-c2ccccc2)nc2c1CCCC2)N1CCOCC1 | 56* | 3 | i | -4 | 28* | 30*
O=C(NN1C(=O)/C(=C/c2ccc(O)cc2)SC1=S)c1cccc(O)c1 | 71* | 129 | · | 107* | 67* | 72*
Cc1ccc(C2C(C#N)=C(N)Oc3c2sc2ccccc32)o1 (centres undefined) | 65* | · | · | · | 86* | 96*
CC(/C=C\c1ccccc1)=C/C(=O)O | -3 | -3 | i | 1 | · | ·
COCc1cc(=O)n2[nH]c(-c3ccsc3-n3c(C)ccc3C)cc2n1 | 13 | 52 | i | 4 | · | ·
CN(C)S(=O)(=O)c1cccc(NC(=S)N/N=C/c2cc(Br)ccc2O)c1 | 25* | 21 | · | 14 | 53* | 59*
COc1ccc2[nH]c3c4c(ccc3c2c1)C(=O)C=CC4=O | · | 5 | i | 46* | · | ·

Source: PubChem
